Source: ChEMBL document CHEMBL4396871, “Leveraging a Low-Affinity Diazaspiro Orthosteric Fragment to Reduce Dopamine D3 Receptor (D3R) Ligand Promiscuity across Highly Conserved Aminergic G-Protein-Coupled Receptors (GPCRs)” (J Med Chem, 2019)
pEC50, pKi: −log10 of the molar value.

How the values were obtained:
[1] = target: T1, Neuronal acetylcholine receptor; alpha3/beta4 (Homo sapiens, UniProt P30926+P32297); assay: Displacement of [3H]-epibatidine from recombinant human alpha3beta4 nACHR stably expressed in HEK cells at 10 uM measured after 90 mins by microbeta scintillation counting method relative to control; format: cell-based
T1 sequence (P30926 whole entry): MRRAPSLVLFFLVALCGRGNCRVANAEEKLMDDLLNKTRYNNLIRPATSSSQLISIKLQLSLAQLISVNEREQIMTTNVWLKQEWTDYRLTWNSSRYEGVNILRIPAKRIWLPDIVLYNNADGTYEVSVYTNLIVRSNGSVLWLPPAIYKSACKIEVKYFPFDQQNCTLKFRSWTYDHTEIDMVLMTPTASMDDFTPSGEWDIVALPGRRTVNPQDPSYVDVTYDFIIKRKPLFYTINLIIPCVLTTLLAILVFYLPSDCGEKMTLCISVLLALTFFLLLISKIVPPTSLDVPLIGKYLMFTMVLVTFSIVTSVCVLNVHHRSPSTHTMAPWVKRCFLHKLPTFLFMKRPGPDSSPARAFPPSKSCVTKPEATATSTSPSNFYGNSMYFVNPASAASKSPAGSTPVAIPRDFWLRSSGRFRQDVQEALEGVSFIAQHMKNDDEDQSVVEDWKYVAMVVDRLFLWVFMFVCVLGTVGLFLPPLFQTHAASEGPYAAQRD
T1 sequence (P32297 whole entry): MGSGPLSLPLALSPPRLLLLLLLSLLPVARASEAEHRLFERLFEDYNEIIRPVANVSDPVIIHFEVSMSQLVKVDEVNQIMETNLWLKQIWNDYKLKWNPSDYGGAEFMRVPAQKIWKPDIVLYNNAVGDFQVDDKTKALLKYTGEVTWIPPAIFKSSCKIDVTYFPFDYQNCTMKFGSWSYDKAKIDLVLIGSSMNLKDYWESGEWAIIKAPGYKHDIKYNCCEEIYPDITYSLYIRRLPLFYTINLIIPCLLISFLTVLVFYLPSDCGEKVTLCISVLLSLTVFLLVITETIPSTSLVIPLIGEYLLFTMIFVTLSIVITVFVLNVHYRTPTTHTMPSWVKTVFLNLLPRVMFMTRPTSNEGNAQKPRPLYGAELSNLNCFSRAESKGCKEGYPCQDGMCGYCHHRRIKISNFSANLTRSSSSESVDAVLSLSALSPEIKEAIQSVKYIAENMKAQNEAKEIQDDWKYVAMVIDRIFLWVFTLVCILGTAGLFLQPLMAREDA
How it was run: (§1)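 Primary screen at 10 μM compound, expressed as % receptor inhibition, from at least three experiments.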

[2] = target: Muscarinic acetylcholine receptor M2 (Homo sapiens) (UniProt P08172); assay: Displacement of [3H]-QNB/[3H]-NMS from human muscarinic M2 receptor expressed in stable CHO cells at 10 uM after 90 mins by microbeta scintillation counting method relative to control; format: cell-based; how it was run: as §1
Sequence of Muscarinic acetylcholine receptor M2 (Homo sapiens) (P08172 whole entry): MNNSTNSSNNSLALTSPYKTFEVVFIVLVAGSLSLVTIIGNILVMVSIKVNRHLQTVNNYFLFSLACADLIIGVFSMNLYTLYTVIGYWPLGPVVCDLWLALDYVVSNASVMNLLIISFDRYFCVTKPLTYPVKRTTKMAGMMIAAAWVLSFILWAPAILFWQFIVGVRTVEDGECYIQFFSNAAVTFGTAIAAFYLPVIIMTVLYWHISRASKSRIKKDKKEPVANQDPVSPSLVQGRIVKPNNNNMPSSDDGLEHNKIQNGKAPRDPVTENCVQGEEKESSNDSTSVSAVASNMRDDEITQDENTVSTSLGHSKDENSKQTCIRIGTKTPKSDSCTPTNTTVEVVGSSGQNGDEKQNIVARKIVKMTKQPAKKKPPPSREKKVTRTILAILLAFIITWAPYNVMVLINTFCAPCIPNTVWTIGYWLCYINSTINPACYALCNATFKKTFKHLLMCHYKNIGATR

[3] = target: Alpha-2A adrenergic receptor (Homo sapiens, UniProt P08913); assay: Displacement of [3H]-rauwolscine from recombinant human alpha2A adrenergic receptor stably expressed in MDCK cells measured after 90 mins by microbeta scintillation counting method; format: cell-based
Sequence of Alpha-2A adrenergic receptor (P08913 whole entry): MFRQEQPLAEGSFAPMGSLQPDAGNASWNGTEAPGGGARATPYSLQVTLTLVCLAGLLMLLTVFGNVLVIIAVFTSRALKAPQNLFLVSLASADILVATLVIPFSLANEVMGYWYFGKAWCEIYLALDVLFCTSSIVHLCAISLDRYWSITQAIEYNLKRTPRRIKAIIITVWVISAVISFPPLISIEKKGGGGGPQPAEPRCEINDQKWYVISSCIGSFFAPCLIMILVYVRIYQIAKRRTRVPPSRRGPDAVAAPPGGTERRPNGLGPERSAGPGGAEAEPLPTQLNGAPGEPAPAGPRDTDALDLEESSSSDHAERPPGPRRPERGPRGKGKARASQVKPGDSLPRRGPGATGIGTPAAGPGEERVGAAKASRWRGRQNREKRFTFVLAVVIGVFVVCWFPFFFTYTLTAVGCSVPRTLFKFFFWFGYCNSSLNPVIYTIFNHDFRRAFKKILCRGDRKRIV

[4] = target: 5-hydroxytryptamine receptor 2C (Homo sapiens, UniProt P28335); assay: Displacement of [3H]-mesulergine from recombinant human 5HT2C receptor transiently expressed in HEKT cell membranes measured after 90 mins by microbeta scintillation counting method
Sequence of 5-hydroxytryptamine receptor 2C (P28335 whole entry): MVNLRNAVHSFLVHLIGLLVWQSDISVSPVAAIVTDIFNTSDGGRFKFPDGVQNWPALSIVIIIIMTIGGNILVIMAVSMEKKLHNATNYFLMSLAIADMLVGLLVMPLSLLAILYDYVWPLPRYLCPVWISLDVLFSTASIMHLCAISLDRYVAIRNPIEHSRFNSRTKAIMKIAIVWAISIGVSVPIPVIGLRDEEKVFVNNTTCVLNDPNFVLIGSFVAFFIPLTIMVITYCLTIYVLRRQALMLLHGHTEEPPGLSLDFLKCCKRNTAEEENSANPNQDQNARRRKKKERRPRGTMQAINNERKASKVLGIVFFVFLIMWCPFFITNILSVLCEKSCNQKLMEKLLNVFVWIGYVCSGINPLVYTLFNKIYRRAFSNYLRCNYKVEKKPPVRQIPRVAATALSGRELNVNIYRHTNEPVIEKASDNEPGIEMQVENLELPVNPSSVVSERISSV

[5] = target: T2, D(4) dopamine receptor (Homo sapiens, UniProt P21917); assay: Displacement of [3H]N-methylspiperone from recombinant human D4 receptor stably expressed in HEK cell membranes measured after 90 mins by microbeta scintillation counting method
T2 sequence (P21917 whole entry): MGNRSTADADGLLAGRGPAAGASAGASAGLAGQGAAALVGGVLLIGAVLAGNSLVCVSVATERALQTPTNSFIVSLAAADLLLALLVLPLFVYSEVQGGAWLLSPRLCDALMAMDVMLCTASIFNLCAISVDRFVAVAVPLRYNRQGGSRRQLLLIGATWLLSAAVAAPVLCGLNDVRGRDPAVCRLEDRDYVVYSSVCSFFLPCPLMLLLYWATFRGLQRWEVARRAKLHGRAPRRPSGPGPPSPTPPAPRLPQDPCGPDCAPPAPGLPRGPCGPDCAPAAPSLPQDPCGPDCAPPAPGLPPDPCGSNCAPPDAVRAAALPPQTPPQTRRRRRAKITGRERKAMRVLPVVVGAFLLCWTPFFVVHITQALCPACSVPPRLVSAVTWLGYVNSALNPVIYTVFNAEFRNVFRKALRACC

[6] = target: T2, D(4) dopamine receptor; assay: Agonist activity at recombinant human D4 receptor expressed in CHOK1 cells assessed as induction of beta arrestin2 recruitment measured after 30 mins by coelenterazine-based beta-galactosidase reporter gene assay; format: cell-based
[7] = target: Muscarinic acetylcholine receptor M3 (Homo sapiens, UniProt P20309); assay: Displacement of [3H]-QNB/[3H]-NMS from human muscarinic M3 receptor expressed in stable CHO cells after 90 mins by microbeta scintillation counting method; format: cell-based
Sequence of Muscarinic acetylcholine receptor M3 (P20309 whole entry): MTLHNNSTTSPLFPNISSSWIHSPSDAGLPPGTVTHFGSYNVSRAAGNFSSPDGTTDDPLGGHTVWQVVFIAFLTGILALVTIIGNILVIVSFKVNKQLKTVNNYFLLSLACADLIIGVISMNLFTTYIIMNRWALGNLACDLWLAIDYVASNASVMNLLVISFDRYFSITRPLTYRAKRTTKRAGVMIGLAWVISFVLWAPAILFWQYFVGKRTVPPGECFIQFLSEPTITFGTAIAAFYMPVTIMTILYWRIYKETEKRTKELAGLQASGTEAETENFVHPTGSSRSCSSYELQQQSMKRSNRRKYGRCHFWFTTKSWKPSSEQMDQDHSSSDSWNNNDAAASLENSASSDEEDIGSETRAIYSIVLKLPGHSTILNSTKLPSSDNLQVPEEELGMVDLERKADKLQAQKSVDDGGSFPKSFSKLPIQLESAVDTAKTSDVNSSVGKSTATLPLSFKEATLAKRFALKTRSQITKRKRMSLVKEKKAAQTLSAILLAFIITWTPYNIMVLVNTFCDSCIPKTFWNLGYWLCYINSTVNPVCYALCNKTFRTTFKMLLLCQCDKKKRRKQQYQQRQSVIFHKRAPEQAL

[8] = target: D2 dopamine receptor (Homo sapiens, UniProt P14416); assay: Displacement of [3H]N-methylspiperone from recombinant human D2 receptor stably expressed in fibroblast at 10 uM measured after 90 mins by microbeta scintillation counting method relative to control; conditions: fibroblasts stably expressing recombinant human D2 receptor, probe [3H]N-methylspiperone
Sequence of D2 dopamine receptor (P14416 whole entry): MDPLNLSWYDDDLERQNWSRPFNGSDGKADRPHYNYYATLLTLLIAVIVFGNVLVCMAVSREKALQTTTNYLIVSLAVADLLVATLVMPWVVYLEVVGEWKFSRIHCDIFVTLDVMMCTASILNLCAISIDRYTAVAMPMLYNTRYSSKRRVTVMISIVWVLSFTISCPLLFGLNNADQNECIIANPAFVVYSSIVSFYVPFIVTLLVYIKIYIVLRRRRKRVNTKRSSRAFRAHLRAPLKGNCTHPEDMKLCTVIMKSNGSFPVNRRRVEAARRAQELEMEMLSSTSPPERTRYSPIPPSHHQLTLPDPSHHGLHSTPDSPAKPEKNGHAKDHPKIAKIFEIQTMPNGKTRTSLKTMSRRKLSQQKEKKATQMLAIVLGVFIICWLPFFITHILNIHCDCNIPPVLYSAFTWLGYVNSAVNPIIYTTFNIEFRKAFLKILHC

[9] = target: 5-hydroxytryptamine receptor 2A (Homo sapiens, UniProt P28223); assay: Displacement of [3H]-ketanserin from 5HT2A receptor (unknown origin) at 10 uM measured after 90 mins by microbeta scintillation counting method relative to control; how it was run: as §1
Sequence of 5-hydroxytryptamine receptor 2A (P28223 whole entry): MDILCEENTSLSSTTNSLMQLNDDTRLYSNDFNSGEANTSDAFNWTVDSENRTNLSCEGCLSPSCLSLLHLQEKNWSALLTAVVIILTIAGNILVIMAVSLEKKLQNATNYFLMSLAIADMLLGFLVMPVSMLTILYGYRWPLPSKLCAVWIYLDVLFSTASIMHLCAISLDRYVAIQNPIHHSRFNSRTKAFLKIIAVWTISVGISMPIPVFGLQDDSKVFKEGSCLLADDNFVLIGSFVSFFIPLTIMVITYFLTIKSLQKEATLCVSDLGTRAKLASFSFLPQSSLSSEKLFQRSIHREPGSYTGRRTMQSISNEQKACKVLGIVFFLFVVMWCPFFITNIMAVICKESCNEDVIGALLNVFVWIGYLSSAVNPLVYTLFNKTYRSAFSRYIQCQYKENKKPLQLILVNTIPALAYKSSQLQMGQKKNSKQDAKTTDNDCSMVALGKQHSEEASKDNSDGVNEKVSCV

[10] = target: Muscarinic acetylcholine receptor M2 (Homo sapiens, UniProt P08172); assay: Displacement of [3H]-QNB/[3H]-NMS from human muscarinic M2 receptor expressed in stable CHO cells after 90 mins by microbeta scintillation counting method; format: cell-based
Sequence of Muscarinic acetylcholine receptor M2 (P08172 whole entry): as the sequence (P08172 whole entry) above

[11] = target: T1, Neuronal acetylcholine receptor; alpha3/beta4; assay: Displacement of [3H]-epibatidine from recombinant human alpha3beta4 nACHR stably expressed in HEK cells measured after 90 mins by microbeta scintillation counting method; format: cell-based
[12] = target: 5-hydroxytryptamine receptor 1B (Homo sapiens, UniProt P28222); assay: Displacement of [3H]-5-CT from recombinant human 5HT1B receptor stably expressed in HEK cell membranes at 10 uM measured after 90 mins by microbeta scintillation counting method relative to control; how it was run: as §1
Sequence of 5-hydroxytryptamine receptor 1B (P28222 whole entry): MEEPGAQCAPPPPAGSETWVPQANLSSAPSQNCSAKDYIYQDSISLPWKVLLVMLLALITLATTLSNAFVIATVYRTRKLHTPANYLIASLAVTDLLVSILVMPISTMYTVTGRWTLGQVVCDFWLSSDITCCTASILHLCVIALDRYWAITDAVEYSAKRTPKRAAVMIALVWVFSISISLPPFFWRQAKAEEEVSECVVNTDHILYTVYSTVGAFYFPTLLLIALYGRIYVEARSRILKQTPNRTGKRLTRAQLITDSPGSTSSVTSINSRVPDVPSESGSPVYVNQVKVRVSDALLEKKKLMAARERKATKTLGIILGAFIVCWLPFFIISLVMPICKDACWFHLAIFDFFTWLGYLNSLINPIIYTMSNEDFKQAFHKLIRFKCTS

Structure (SMILES)	inhibition [1] [%]	inhibition [2] [%]	pKi [3]	pKi [4]	pKi [5]	pEC50 [6]	pKi [7]	inhibition at […], 10 µM [8] [%]	inhibition [9] [%]	pKi [10]	pKi [11]	inhibition [12] [%]
COc1ccccc1N1CCN(CCCSc2nnc(-c3ccccc3)n2C)CC1	< 50	< 50	6.66	6.80	6.14	6.44	–	–	–	–	–	–
COc1ccccc1N1CCC2(CCN(CCCSc3nnc(-c4ccccc4)n3C)CC2)CC1	–	–	–	–	–	–	6.29	< 50	< 50	7.28	5.07	< 50
